Consider five molecules from ChEMBL document CHEMBL5705888, “Substrate specificity and inhibitors of LRRK2, a protein kinase mutated in Parkinson's disease” (Biochem J, 2009).

For experiment [1], the target named is Rho-associated protein kinase 2 (Homo sapiens, UniProt O75116). Briefly: Inhibition of His6-tagged ROCK2 (2 to 543 residues) (unknown origin) using peptide as substrate incubated for 15 mins in presence of ATP by immunoblotting analysis.
In experiment [2] the target is Dual specificity tyrosine-phosphorylation-regulated kinase 1A (Homo sapiens) (UniProt Q13627). Briefly: Inhibition of DYRK1A (unknown origin) at 1 uM incubated for 30 mins in presence of [gamma-33P]ATP by multidrop micro reagent based assay relative to control; values are per cent of control.
Experiment [3] has as its target 3-phosphoinositide-dependent protein kinase 1 (Homo sapiens) (UniProt O15530). Description: Inhibition of PDK1 (unknown origin) at 1 uM incubated for 30 mins in presence of [gamma-33P]ATP by multidrop micro reagent based assay relative to control; values are per cent of control.
The target of experiment [4] is Leucine-rich repeat serine/threonine-protein kinase 2 (Homo sapiens, UniProt Q5S007, A2016T/G2019S). Description: Inhibition of GST-tagged LRRK2 G2019S/A2016T mutant (1326 to 2527 residues) (unknown origin) in presence of ATP.
The target in experiment [5] is Serine/threonine-protein kinase N2 (Homo sapiens) (UniProt Q16513). Description: Inhibition of PRK2 (unknown origin) at 10 uM incubated for 30 mins in presence of [gamma-33P]ATP by multidrop micro reagent based assay relative to control. The method, boiled down:
(§1)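 Single-concentration screen across a panel of 85 protein kinases. Activity is expressed as a percentage of control incubations run without inhibitor.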

Experiment [6] addresses T1, Dual specificity tyrosine-phosphorylation-regulated kinase 3 (Homo sapiens) (UniProt O43781).
T1 sequence (whole entry): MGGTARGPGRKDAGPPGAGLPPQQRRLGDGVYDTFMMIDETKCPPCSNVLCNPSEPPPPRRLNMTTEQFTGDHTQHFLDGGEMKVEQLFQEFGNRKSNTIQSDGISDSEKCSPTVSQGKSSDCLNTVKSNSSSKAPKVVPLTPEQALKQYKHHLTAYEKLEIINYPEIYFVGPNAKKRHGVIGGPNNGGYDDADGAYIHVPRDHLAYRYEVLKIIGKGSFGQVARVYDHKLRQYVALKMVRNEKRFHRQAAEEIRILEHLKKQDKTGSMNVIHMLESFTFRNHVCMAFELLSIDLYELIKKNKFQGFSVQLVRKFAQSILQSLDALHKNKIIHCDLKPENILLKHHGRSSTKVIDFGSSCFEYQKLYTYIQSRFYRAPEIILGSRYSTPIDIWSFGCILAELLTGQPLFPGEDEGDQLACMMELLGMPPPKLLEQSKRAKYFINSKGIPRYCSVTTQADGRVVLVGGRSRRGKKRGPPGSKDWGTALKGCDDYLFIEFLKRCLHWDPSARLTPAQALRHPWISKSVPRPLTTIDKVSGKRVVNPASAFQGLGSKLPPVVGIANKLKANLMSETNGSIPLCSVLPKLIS
Description: Inhibition of DYRK3 (unknown origin) at 10 uM incubated for 30 mins in presence of [gamma-33P]ATP by multidrop micro reagent based assay relative to control.

Experiment [7] deals with Ephrin type-A receptor 2 (Homo sapiens) (UniProt P29317). Description: Inhibition of EPH A2 (unknown origin) at 10 uM incubated for 30 mins in presence of [gamma-33P]ATP by multidrop micro reagent based assay relative to control; values are per cent of control.
For experiment [8], the target named is Ribosomal protein S6 kinase alpha-5 (Homo sapiens) (UniProt O75582). Description: Inhibition of MSK1 (unknown origin) at 10 uM incubated for 30 mins in presence of [gamma-33P]ATP by multidrop micro reagent based assay relative to control. A digest of the protocol:
as §1

In experiment [9] the target is Tyrosine-protein kinase SYK (Homo sapiens) (UniProt P43405). Description: Inhibition of SYK (unknown origin) at 10 uM incubated for 30 mins in presence of [gamma-33P]ATP by multidrop micro reagent based assay relative to control; values are per cent of control.
Experiment [10] concerns the target Insulin receptor (Homo sapiens) (UniProt P06213). Description: Inhibition of His-tagged IR (unknown origin) at 10 uM incubated for 30 mins in presence of [gamma-33P]ATP by multidrop micro reagent based assay relative to control.
For experiment [11], the target named is Calcium/calmodulin-dependent protein kinase kinase 2 (Homo sapiens) (UniProt Q96RR4). Briefly: Residual activity of CaMKKbeta (unknown origin) at 10 uM incubated for 30 mins in presence of [gamma-33P]ATP by multidrop micro reagent based assay relative to control.
Experiment [12] concerns the target RAC-beta serine/threonine-protein kinase (Homo sapiens) (UniProt P31751). Briefly: Inhibition of PKBbeta (unknown origin) at 10 uM incubated for 30 mins in presence of [gamma-33P]ATP by multidrop micro reagent based assay relative to control; values are per cent of control.
The target in experiment [13] is Leucine-rich repeat serine/threonine-protein kinase 2 (Homo sapiens, UniProt Q5S007). Description: Inhibition of LRRK2 (unknown origin) at 10 uM incubated for 30 mins in presence of [gamma-33P]ATP by multidrop micro reagent based assay relative to control.
Experiment [14] concerns the target Mitogen-activated protein kinase 13 (Homo sapiens) (UniProt O15264). Briefly: Residual activity of p38delta MAPK (unknown origin) at 10 uM incubated for 30 mins in presence of [gamma-33P]ATP by multidrop micro reagent based assay relative to control.
The target of experiment [15] is Ribosomal protein S6 kinase alpha-1 (Homo sapiens) (UniProt Q15418). Briefly: Inhibition of RSK1 (unknown origin) at 10 uM incubated for 30 mins in presence of [gamma-33P]ATP by multidrop micro reagent based assay relative to control. The method, boiled down: as §1
Another experiment is filed under the species Homo sapiens. Briefly: Inhibition of CDK2/cyclin A (unknown origin) at 10 uM incubated for 30 mins in presence of [gamma-33P]ATP by multidrop micro reagent based assay relative to control.
Experiment [16] concerns the target Misshapen-like kinase 1 (Homo sapiens) (UniProt Q8N4C8). Briefly: Inhibition of MINK1 (unknown origin) at 10 uM incubated for 30 mins in presence of [gamma-33P]ATP by multidrop micro reagent based assay relative to control; values are per cent of control.
Experiment [17] shares this target. Description: Inhibition of MINK1 (unknown origin) at 0.1 uM incubated for 30 mins in presence of [gamma-33P]ATP by multidrop micro reagent based assay relative to control.
Experiment [18] addresses Leucine-rich repeat serine/threonine-protein kinase 2 (Mus musculus) (UniProt Q5S006). Briefly: Inhibition of LRRK2 in mouse Swiss-3T3 cells at 0.3 uM using Nictide as substrate by immunoblot analysis. The format is cell-based. For orientation: In western blotting, separated proteins are transferred to a membrane and probed.

pIC50: −log10 of the molar value. Activity calls are given as the source filed them. The calls are words filed in the database; no cut-off is given here.

Chain of Misshapen-like kinase 1 (Homo sapiens) (Q8N4C8 whole entry, looked up): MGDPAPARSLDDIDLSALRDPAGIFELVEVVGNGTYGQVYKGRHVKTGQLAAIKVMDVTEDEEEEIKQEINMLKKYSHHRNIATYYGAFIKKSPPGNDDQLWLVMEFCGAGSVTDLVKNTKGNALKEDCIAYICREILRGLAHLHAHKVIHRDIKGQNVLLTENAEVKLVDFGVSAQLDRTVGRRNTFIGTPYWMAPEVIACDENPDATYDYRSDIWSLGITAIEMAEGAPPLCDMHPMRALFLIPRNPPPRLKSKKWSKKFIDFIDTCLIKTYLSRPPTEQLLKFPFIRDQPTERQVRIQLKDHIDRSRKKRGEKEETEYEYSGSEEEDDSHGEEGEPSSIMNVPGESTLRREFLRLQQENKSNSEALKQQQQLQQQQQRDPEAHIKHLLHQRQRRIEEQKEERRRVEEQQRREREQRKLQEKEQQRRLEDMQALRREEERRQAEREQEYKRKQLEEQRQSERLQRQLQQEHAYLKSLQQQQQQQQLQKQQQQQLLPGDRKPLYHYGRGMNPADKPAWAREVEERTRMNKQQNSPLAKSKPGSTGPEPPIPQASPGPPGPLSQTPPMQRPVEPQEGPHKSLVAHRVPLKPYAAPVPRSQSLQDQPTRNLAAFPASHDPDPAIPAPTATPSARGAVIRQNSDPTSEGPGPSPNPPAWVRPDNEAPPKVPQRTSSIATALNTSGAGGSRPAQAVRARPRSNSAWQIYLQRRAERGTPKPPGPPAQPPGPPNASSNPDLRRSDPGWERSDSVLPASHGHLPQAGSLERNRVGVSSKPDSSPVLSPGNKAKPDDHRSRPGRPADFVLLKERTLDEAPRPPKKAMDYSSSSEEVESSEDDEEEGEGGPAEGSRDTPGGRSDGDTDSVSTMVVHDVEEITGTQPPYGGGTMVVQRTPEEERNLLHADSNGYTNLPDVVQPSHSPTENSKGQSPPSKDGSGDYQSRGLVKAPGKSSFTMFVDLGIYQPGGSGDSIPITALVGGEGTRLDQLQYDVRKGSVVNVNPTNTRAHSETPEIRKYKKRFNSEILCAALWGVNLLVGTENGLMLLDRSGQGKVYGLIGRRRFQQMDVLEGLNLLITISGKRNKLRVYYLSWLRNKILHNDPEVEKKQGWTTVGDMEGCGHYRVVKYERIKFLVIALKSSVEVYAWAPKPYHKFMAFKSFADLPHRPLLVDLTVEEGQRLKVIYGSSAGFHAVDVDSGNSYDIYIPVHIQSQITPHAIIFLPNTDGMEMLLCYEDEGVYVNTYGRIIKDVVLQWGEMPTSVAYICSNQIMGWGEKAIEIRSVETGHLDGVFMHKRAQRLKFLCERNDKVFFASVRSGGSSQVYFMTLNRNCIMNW
Chain of Rho-associated protein kinase 2 (O75116 whole entry, the tested form may be a part): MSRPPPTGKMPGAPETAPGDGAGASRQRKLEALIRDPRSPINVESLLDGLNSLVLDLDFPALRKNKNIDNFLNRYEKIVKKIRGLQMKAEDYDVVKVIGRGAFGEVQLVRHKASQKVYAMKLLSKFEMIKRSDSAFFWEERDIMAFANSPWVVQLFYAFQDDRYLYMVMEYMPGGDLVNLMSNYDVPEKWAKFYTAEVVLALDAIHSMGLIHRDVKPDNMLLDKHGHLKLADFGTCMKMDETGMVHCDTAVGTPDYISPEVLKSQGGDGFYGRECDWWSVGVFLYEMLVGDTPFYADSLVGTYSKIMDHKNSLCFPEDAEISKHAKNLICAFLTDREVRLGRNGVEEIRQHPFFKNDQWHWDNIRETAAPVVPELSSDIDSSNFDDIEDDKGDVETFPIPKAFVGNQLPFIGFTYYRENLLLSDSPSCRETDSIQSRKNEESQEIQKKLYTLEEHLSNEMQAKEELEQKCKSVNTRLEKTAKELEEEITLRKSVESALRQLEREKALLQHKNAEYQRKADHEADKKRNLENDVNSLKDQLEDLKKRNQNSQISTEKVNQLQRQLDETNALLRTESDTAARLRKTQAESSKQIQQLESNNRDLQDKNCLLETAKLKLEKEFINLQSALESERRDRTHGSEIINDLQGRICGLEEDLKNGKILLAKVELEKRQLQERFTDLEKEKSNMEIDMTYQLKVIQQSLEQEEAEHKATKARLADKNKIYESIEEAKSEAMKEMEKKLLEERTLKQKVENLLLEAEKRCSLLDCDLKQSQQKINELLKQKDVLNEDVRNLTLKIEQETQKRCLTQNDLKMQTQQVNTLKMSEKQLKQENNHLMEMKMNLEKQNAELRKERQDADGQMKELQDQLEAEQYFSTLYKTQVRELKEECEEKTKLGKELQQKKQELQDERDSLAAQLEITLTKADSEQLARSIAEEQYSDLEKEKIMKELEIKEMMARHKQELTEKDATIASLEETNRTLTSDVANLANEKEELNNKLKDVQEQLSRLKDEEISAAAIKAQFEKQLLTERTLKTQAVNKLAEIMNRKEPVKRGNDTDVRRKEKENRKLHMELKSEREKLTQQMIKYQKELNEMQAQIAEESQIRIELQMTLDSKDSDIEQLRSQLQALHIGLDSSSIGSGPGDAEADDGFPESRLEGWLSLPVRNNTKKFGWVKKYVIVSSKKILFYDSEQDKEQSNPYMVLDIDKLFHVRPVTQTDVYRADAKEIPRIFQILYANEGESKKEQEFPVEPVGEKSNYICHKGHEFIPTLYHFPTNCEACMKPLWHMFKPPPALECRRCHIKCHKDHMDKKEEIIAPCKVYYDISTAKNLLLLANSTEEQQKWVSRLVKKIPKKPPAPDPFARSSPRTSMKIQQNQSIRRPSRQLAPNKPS
Chain of Serine/threonine-protein kinase N2 (Homo sapiens) (Q16513 whole entry, looked up): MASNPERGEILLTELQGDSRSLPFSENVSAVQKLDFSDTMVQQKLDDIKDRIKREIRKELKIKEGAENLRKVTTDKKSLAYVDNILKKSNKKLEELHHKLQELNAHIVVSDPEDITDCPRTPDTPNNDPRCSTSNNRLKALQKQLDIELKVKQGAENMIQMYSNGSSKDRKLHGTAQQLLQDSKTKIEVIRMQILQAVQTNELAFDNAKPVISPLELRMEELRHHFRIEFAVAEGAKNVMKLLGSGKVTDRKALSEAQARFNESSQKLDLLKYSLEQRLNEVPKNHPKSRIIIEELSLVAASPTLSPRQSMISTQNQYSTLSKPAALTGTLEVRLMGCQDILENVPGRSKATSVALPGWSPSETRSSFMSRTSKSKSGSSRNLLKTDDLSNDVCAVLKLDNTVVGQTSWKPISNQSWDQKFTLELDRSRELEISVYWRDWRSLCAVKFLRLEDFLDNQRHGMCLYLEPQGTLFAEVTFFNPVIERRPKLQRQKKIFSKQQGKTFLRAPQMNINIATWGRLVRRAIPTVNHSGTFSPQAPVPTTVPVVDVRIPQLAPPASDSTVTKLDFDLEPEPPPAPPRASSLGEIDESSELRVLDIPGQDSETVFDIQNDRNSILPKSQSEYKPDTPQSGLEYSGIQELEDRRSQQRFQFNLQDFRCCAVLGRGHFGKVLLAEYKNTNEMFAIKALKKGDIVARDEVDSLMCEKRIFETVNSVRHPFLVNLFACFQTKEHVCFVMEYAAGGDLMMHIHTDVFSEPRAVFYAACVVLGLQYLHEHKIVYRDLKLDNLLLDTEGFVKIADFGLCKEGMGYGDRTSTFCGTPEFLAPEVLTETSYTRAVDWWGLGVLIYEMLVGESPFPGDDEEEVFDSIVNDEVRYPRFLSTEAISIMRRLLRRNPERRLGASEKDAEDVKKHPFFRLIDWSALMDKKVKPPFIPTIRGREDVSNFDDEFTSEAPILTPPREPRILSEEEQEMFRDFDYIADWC
Chain of 3-phosphoinositide-dependent protein kinase 1 (Homo sapiens) (O15530 whole entry, looked up, the tested form may be a part): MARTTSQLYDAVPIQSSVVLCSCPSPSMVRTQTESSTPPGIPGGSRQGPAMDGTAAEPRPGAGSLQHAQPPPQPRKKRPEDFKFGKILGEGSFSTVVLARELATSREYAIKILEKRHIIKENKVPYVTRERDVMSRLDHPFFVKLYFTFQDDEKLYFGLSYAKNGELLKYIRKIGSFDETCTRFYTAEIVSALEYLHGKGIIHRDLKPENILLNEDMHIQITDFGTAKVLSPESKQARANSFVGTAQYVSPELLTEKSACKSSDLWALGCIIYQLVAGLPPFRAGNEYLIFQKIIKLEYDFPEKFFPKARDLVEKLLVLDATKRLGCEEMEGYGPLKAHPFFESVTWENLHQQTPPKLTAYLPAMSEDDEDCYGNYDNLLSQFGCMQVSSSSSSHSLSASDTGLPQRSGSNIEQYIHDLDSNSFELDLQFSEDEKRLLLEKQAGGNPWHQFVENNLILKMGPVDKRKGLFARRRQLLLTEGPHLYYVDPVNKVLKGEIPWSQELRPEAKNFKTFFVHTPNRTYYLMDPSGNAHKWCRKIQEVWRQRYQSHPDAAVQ
Chain of Calcium/calmodulin-dependent protein kinase kinase 2 (Homo sapiens) (Q96RR4 2-588 limits assumed): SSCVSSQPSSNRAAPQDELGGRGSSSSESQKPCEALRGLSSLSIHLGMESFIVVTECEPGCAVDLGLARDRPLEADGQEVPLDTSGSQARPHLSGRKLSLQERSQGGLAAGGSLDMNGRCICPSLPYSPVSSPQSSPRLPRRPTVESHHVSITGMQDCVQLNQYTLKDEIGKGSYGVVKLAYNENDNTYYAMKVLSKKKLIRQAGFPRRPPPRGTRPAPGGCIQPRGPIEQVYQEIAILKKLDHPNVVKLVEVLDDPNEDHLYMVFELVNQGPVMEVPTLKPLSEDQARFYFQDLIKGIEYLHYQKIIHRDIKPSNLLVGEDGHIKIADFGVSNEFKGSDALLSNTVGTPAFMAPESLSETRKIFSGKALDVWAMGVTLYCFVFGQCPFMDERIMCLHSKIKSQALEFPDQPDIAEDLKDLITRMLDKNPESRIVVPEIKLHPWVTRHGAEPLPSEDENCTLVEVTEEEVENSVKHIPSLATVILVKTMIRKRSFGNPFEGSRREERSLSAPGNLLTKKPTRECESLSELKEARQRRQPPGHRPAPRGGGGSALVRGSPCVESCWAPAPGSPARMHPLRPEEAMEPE

A word on the pIC50: it is the IC50 on a negative log10 scale, so that one unit is a factor of ten. Consider `CC1=C(C(=O)Nc2cc3cn[nH]c3cc2F)C(c2ccc(C(F)(F)F)cc2)CC(=O)N1` (centres undefined), for which, in experiment [1], the pIC50 was 7.20. Further, the residual activity was 98% in experiment [2] and 120% in experiment [3].

Consider `Cc1cncc2cccc(S(=O)(=O)N3CCCNC[C@@H]3C)c12`, for which the pIC50 in experiment [4] is 5.48.

One may read the inhibition as the relative decrease from the control value, in per cent. In the case of `C[C@@H](N)[C@H]1CC[C@H](C(=O)Nc2ccncc2)CC1`, the inhibition was found to be 7% in experiment [5]; 100% in experiment [6]; 41% in experiment [8]; 113% in experiment [10]; 22% in experiment [13]; 26% in experiment [15]. Besides, the residual activity in experiment [7] came out at 106%; in [9], 94%; in [11], 102%; in experiment [12], 105%; in [14] it was 86%.

As to `O=S(=O)(c1cccc2cnccc12)N1CCCNCC1` [FASUDIL], the inhibition in the experiment filed under Homo sapiens was 82%. The residual activity in experiment [16] came to 54%.

On to `CCN(CC)CCNC(=O)c1c(C)[nH]c(/C=C2\C(=O)Nc3ccc(F)cc32)c1C`, for which the inhibition in experiment [17] came out at 46%. Also, in experiment [18], the inhibition entry is “Active”.
